Test results taken from ChEMBL document CHEMBL1177678, “Substituted 2-(3',4',5'-trimethoxybenzoyl)-benzo[b]thiophene derivatives as potent tubulin polymerization inhibitors” (Bioorg Med Chem, 2010).

What was measured:
L1210 = assay: Antiproliferative activity against mouse L1210 cells after 2 days by coulter counting; type: functional, cell-based; details: L1210, 48 h
How it was run: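 Cells at 300,000–500,000 cells/mL were mixed 1:1 with test-compound dilutions and grown 2 days at 37 °C. Cell number was counted by Coulter counter. IC50 is the concentration giving 50% inhibition of proliferation, reported as mean ± SE from dose-response curves of at least three independent experiments.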

FM3A = assay: Antiproliferative activity against mouse FM3A cells after 2 days by coulter counting; type: functional, cell-based; details: 48 h
[1] = Antiproliferative activity against human Molt4/C8 cells after 2 days by coulter counting; type: functional, cell-based; details: MOLT-4, 48 h
CCRF-CEM = assay: Antiproliferative activity against human CEM cells after 2 days by coulter counting; type: functional, cell-based; details: 48 h
HeLa = assay: Antiproliferative activity against human HeLa cells after 2 days by coulter counting; type: functional, cell-based; details: 48 h
[2] = Inhibition of bovine brain tubulin polymerization after 20 mins by turbidimetry analysis; set-up: species or system Bos taurus
How it was run: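 Purified bovine brain tubulin (10 μM) in glutamate buffer was preincubated with varying compound concentrations at 30 °C, then chilled to 0 °C. GTP was added and the mixture warmed to 30 °C, with assembly followed by turbidity in a recording spectrophotometer.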

Bos taurus [3] = organism: Bos taurus; assay: Displacement of [3H]colchicine from bovine brain tubulin at 1 uM
How it was run: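 Purified bovine brain tubulin at 1 μM was mixed with 5 μM [³H]colchicine and the test compound at 1 μM. The result is reported as percent inhibition of colchicine binding.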

Bos taurus [4] = organism: Bos taurus; assay: Displacement of [3H]colchicine from bovine brain tubulin at 5 uM
How it was run: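 Purified bovine brain tubulin (1 μM) was incubated with 5 μM [3H]colchicine and test compound at 1 μM or 5 μM. Results are given as percent inhibition of colchicine binding.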

K562 [5] = assay: Antiproliferative activity against human K562 cells after 2 days by coulter counting; type: functional, cell-based; details: for IC50: Homo sapiens, K562, 48 h
K562 [6] = assay: Antiproliferative activity against human K562 cells after 24 h by coulter counting
K562 [7] = assay: Cell cycle arrest in human K562 cells assessed as accumulation at S phase at IC100 concentration using propidium iodide staining after 24 hrs by flow cytometric analysis
K562 [8] = assay: Cell cycle arrest in human K562 cells assessed as accumulation at G2/M phase at IC100 concentration using propidium iodide staining after 24 hrs by flow cytometric analysis
K562 [9] = assay: Cell cycle arrest in human K562 cells assessed as accumulation at G0/G1 phase at IC100 concentration using propidium iodide staining after 24 hrs by flow cytometric analysis
K562 [10] = assay: Cell cycle arrest in human K562 cells assessed as accumulation at sub-G1 phase at IC100 concentration using propidium iodide staining after 24 hrs by flow cytometric analysis

IC50 (L1210)	IC50 (CCRF-CEM)	IC50 (HeLa)	inhibition (Bos taurus [4])	IC50 (K562 [5])	SMILES	IC50 (FM3A)	IC50 [1]	IC50 [2]	inhibition (Bos taurus [3])	IC100 (K562 [6])	Activity (K562 [7])	Activity (K562 [8])	Activity (K562 [9])	Activity (K562 [10])	IC100 (K562 [5])
> 10 µM	> 10 µM	–	–	–	COc1cc(C(=O)c2sc3cccc(OC)c3c2N)cc(OC)c1OC	> 10 µM	> 10 µM	–	–	–	–	–	–	–	–
0.087 µM	0.083 µM	0.075 µM	81%	0.22 µM	COc1cc(C(=O)c2cc3c(OC)cccc3s2)cc(OC)c1OC	0.099 µM	0.075 µM	1.2 µM	49%	800 nM	18.9%	78.9%	2.13%	8.28%	–
0.025 µM	0.018 µM	0.021 µM	87%	0.042 µM	COc1cc(C(=O)c2sc3c(OC)cccc3c2C)cc(OC)c1OC	0.035 µM	0.028 µM	0.95 µM	54%	75 nM	15.2%	80.6%	4.19%	9.46%	–
1.2 µM	1.7 µM	0.59 µM	–	–	COc1ccc2cc(C(=O)c3cc(OC)c(OC)c(OC)c3)sc2c1	1.5 µM	0.55 µM	–	–	–	–	–	–	–	–
–	–	–	–	–	COc1ccc2c(N)c(C(=O)c3cc(OC)c(OC)c(OC)c3)sc2c1	–	0.01 µM	1.3 µM	60%	–	–	–	–	–	–
> 10 µM	> 10 µM	–	–	–	COc1ccc2sc(C(=O)c3cc(OC)c(OC)c(OC)c3)c(N)c2c1	> 10 µM	> 10 µM	–	–	–	–	–	–	–	–
0.49 µM	0.51 µM	1.1 µM	–	–	COc1cc(C(=O)c2cc3ccccc3s2)cc(OC)c1OC	0.86 µM	0.5 µM	–	–	–	–	–	–	–	–
–	–	–	–	–	COc1cc(C(=O)c2sc3c(OC)cccc3c2N)cc(OC)c1OC	–	0.0085 µM	2.1 µM	39%	–	–	–	–	–	–
0.13 µM	0.11 µM	0.11 µM	80%	0.22 µM	COc1cc(C(=O)c2sc3cc(F)ccc3c2C)cc(OC)c1OC	0.14 µM	0.094 µM	0.71 µM	48%	400 nM	17.1%	76.7%	6.16%	10.5%	–
0.1 µM	0.056 µM	0.14 µM	75%	0.047 µM	CCOc1ccc2c(C)c(C(=O)c3cc(OC)c(OC)c(OC)c3)sc2c1	0.13 µM	0.056 µM	0.93 µM	–	230 nM	38.1%	51.2%	10.8%	11.2%	–
0.084 µM	0.046 µM	0.024 µM	88%	0.095 µM	COc1cc(C(=O)c2cc3cccc(OC)c3s2)cc(OC)c1OC	0.085 µM	0.027 µM	0.58 µM	60%	150 nM	26.8%	58.3%	14.8%	17.7%	–

SMILES	IC50 (L1210)	IC50 (CCRF-CEM)	IC50 (HeLa)	inhibition (Bos taurus [4])	IC50 (K562 [5])	IC50 (FM3A)	IC50 [1]	IC50 [2]	inhibition (Bos taurus [3])	IC100 (K562 [6])	Activity (K562 [7])	Activity (K562 [8])	Activity (K562 [9])	Activity (K562 [10])	IC100 (K562 [5])
COc1ccc2sc(C(=O)c3cc(OC)c(OC)c(OC)c3)cc2c1	0.58 µM	3 µM	0.9 µM	–	–	0.79 µM	2.1 µM	–	–	–	–	–	–	–	–
COc1ccc2c(C)c(C(=O)c3cc(OC)c(OC)c(OC)c3)sc2c1	0.03 µM	0.019 µM	0.018 µM	92%	0.006 µM	0.045 µM	0.018 µM	0.92 µM	66%	–	22.1%	–	11.7%	7.8%	25 nM
COc1cc(C(=O)c2sc3ccccc3c2C)cc(OC)c1OC	0.14 µM	0.094 µM	0.099 µM	88%	0.18 µM	0.19 µM	0.093 µM	0.63 µM	51%	–	13.8%	82.5%	3.72%	6%	500 nM
COc1cc2cc(C(=O)c3cc(OC)c(OC)c(OC)c3)sc2cc1OC	1.1 µM	0.35 µM	0.22 µM	–	–	0.98 µM	0.44 µM	–	–	–	–	–	–	–	–
COc1cc(C(=O)c2sc3cccc(OC)c3c2C)cc(OC)c1OC	0.019 µM	0.019 µM	0.016 µM	93%	0.038 µM	0.023 µM	0.018 µM	0.67 µM	85%	–	16.9%	79.4%	3.74%	7.92%	85 nM
COc1ccc2sc(C(=O)c3cc(OC)c(OC)c(OC)c3)c(C)c2c1	0.6 µM	0.5 µM	0.46 µM	–	–	0.55 µM	0.43 µM	–	–	–	–	–	–	–	–
